This is a sample that favours compounds with a hit; in the whole collection about 2.6% have one here.
MC4R antagonist – MC4R antagonists of cAMP signaling, primary screen, cell-based, TR-FRET, antagonist arm of biased-ligand search | hit rate 0.48% among 360,000 | inhibition, % at 6.5 µM | Melanocortin receptor 4 (Homo sapiens), P32245 | MC4R-expressing cells, MTII-stimulated cAMP, LANCE TR-FRET;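 active = inhibition above its plate's cutoff, the mean of tested wells on that plate plus 3 SD, cut at about 29% in these data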;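 note: 0% = Melanotan II alone and 100% = Melanotan II plus saturating MCL0020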
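Assay system: U2OS cells stably expressing human melanocortin 4 receptor (MC4R) / Dosing: 6.5 µM / Timing: compound 30 min, challenge 1 h, detection 1 h / Measured by: Eu-cAMP/anti-cAMP TR-FRET, emission 671 nm / Replicates: singlicate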
iPSC survival up – enhancers of single-cell hiPSC survival, primary screen, ATPlite luminescence; 100% = ROCK inhibitor wells, 0% = DMSO; survival enhancement, % at 20 µM; hit rate 0.044% among 360,000; AID 602274, 2012; in the data active = survival enhancement above about 18%;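 note: cells exposed to compounds for 16 hours before the ATP read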
Exocytosis inh – LAMP-1 surface exposure blockers, TALL-104 cells – cell-based, flow cytometry, MLPCN library, primary screen; TALL-104 LAMP-1 surface exposure; cells stimulated with thapsigargin and PMA; inhibition, % at 10 µM; hit rate 0.66% among 360,000;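 active = inhibition above about 55%, limit read from the data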
Tb MetRS inh – T. brucei MetRS inhibitors, primary screen, biochemical, luminescence; methionyl-tRNA synthetase (Trypanosoma brucei brucei); purified T. brucei MetRS, ATP depletion, Kinase-Glo luminescence; inhibition, % at 11.9 µM; hit rate 0.4% among 360,000;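 active = inhibition above a per-plate cutoff of the control wells' mean inhibition plus 3 SD, cut at about 5.5% in these data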;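 note: 0% = DMSO wells median and 100% = median of wells with control inhibitor compound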
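Test system – parasite MetRS enzyme · Reagent – substrates ATP, L-methionine and bulk Escherichia coli tRNA · Doses – 11.9 µM compound single dose, 0.9% DMSO · Times – 15 min enzyme-compound preincubation, 2 h reaction, 10 min detection, 25 °C · Signal – Kinase-Glo luminescence, ATP depletion format · Controls – DMSO-only wells as low control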
MC4R barr agon – MC4R agonists recruiting beta-arrestin, primary screen, cell-based, luminescence, agonist arm of biased-ligand search | Melanocortin receptor 4 (Homo sapiens), P32245 | U2OS MC4R beta-arrestin complementation; percent of melanotan II response, DMSO zero | activation, % at 8.9 µM | hit rate 0.98% among 360,000;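 active = activation above a per-plate cutoff, the mean activation of sample wells on that plate plus 3 SD, cut at about 8% in these data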
ABCB6 inh MLPCN – ABCB6 transporter inhibitors, primary screen, K562-ABCB6 cells, flow cytometry, MLPCN library | ATP-binding cassette sub-family B member 6 (Homo sapiens), Q9NP58 | fluorescence ratio to DMSO, % at 10 µM | hit rate 0.19% among 360,000 | K562-ABCB6 porphyrin accumulation, 1 h; hits give low values;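 active = fluorescence ratio to DMSO below 75%, the collection mean minus 3 SD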;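 note: signal is porphyrin accumulated inside mitochondria; 100% equals median channel fluorescence of DMSO control wells; lower ratio means ABCB6 inhibition with less porphyrin fluorescence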
MC4R barr ag – MC4R beta-arrestin agonists, retest, confirmation, cell-based, luminescence, U2OS; shares compounds with MC4R barr agon; U2OS MC4R beta-arrestin recruitment; scaled DMSO 0%, Melanotan II 100%; hit rate 31% among 2,400; AID 602192, 2012; activation, % at 8.9 µM;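 active = mean activation across replicates above the hit cutoff set in the earlier primary screen, cut at about 8% in these data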
MOR DOR agonist – agonists of MOR-DOR heterodimerization, counter-screen for MC4R biased agonist project, cell-based, luminescence; shares compounds with MC4R barr agon; U2OS PathHunter beta-arrestin, beta-gal luminescence; percent of deltorphin B response, DMSO zero; AID 602194, 2012; activation, % at 9.2 µM; hit rate 5.8% among 2,400;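 active = mean activation across replicates exceeds the hit threshold derived in the earlier primary screen, cut at about 18% in these data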;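 note: 100% = deltorphin B at 0.9 µM final and 0% = DMSO alone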
The depositor's hits bear a star; · = no result shown.

SMILES | MC4R antagonist | iPSC survival up | Exocytosis inh | Tb MetRS inh | MC4R barr agon | ABCB6 inh MLPCN | MC4R barr ag | MOR DOR agonist
CCOC(=O)c1cc(-c2ccccc2)sc1NC(=O)C(C)Sc1nnc(N)s1 (centres undefined) | 11.2 | 1.9 | 6.3 | -0.1 | 2.6 | 97.0 | · | ·
COc1ccc2c(c1)CCc1c(C(=O)Nc3ccc(OC)c(OC)c3)noc1-2 | 0.9 | -1.0 | -0.9 | -0.3 | 19.9* | 107.0 | 2.5 | 8.5
CCCOc1c(Br)cc(C(=O)OCC(=O)NC(=O)c2cccn2C)cc1OC | 0.8 | 0.3 | -4.4 | 0.1 | 18.4* | 91.0 | 8.6* | 7.4
Cc1c(C(=O)NCc2ccccc2C(F)(F)F)sc(=O)n1Cc1ccc(Cl)c(Cl)c1 | 0.6 | 1.4 | 4.4 | -0.1 | 0.9 | 96.0 | · | ·
Cc1ccc(N2CCN(C3=NC(=O)/C(=C\c4cn[nH]c4-c4ccccc4)S3)CC2)cc1 | 7.6 | 1.2 | 40.9 | -0.5 | 18.1* | 99.0 | 4.4 | 2.9
Cc1cccc(NC(=O)CC2c3ccccc3Oc3ccccc32)c1 | 1.8 | 0.2 | -1.5 | -0.6 | 0.9 | 97.0 | · | ·
COc1cc(C(C(=O)NC2CCCC2)N(C(=O)Cc2cccs2)C2CC2)cc(OC)c1OC (centres undefined) | -5.1 | -2.8 | -5.6 | -0.3 | -0.2 | 100.0 | · | ·
CN(C)CCOc1nc(-c2ccccc2)nc2c1oc1ccccc12 | -0.5 | -3.4 | -4.6 | 0.3 | 16.4* | 103.0 | 3.8 | 5.6
CNC(=O)/C(C#N)=C/c1ccc(-c2ccccc2[N+](=O)[O-])o1 | -16.7 | 0.5 | 3.1 | -1.6 | -2.3 | 101.0 | · | ·
CC(C)(C)c1ccc(S(=O)(=O)NNC(=O)c2cc3ccccc3[nH]2)cc1 | 9.6 | -0.1 | 2.6 | 5.6 | 16.7* | 98.0 | 7.7 | 15.9
O=C(CCCN1C(=O)/C(=C/c2ccccc2Cl)SC1=S)NNC(=O)c1cccnc1 | -4.6 | -0.6 | 11.9 | 0.5 | -3.1 | 104.0 | · | ·
O=C(CCCN1C(=O)/C(=C\c2cccs2)SC1=S)NNC(=O)c1ccncc1 | -3.0 | 0.4 | -0.4 | -0.5 | -0.4 | 100.0 | · | ·
Cc1ccsc1-c1ccnc(-n2cccc2)n1 | 3.1 | -0.2 | 0.2 | -0.7 | -0.1 | 87.0 | · | ·
CCOc1ncccc1C(=O)Nc1cccc(-c2nc3cccnc3s2)c1 | -6.3 | -0.3 | 2.8 | -1.4 | 17.4* | 89.0 | 8.1 | 2.6
O=C(CC1c2ccccc2Oc2ccccc21)Nc1ccccc1C(F)(F)F | 5.3 | 3.7 | 2.1 | -0.4 | 16.6* | 100.0 | 4.4 | 8.3
OC[C@@H]1CN(Cc2ccc(-c3ccccc3)cc2)C[C@H](n2cnc3c(NC4CCC4)ncnc32)O1 | 0.4 | -0.5 | 29.0 | -0.4 | 0.8 | 90.0 | · | ·
COc1cccc(-c2nc(NCc3cccnc3)c3ccccc3n2)c1O | 1.1 | 1.8 | -0.9 | -0.6 | 15.7* | 109.0 | 6.0 | 7.9
O=C(NC(c1ccccc1)c1ccc2ccccc2n1)C1CCN(CCOc2ccc(Cl)cc2Cl)CC1 (centres undefined) | 12.6 | 8.5 | 18.8 | 0.1 | 39.0* | 100.0 | 18.4* | 7.4
O=C(CSC1=Nc2ccccc2C2CC=NN12)Nc1ccc(F)cc1Cl (centres undefined) | -15.8 | -0.4 | 9.2 | -1.1 | 25.6* | 92.0 | 0.0 | 4.0
CC(C)c1ccc(S(=O)(=O)N2CCN(C(=O)c3cccc(S(=O)(=O)N4CCOCC4)c3)CC2)cc1 | 7.3 | 0.3 | -2.5 | -0.1 | -1.0 | 96.0 | · | ·
COc1cc(C(=O)OCC(=O)NC(=O)NCc2ccccc2)ccc1OC(F)F | -2.9 | 0.6 | 7.4 | -0.7 | 9.7* | 93.0 | 3.2 | 7.8
O=C1N/C(=C/c2cccn2-c2ccc(F)cc2)C(=O)N1Cc1ccccc1 | -12.1 | -0.8 | -1.5 | -0.6 | 10.3* | 104.0 | 2.6 | 3.5
CC(C)(C)c1ccc(OCc2ccc(C(=O)N/N=C/c3ccc(O)c(O)c3)cc2)cc1 | 6.5 | -0.4 | 2.3 | 0.0 | 25.3* | 99.0 | 9.8* | 5.7
Cc1ccc(S(=O)(=O)NCCC(=O)OCC(=O)NC(=O)c2cccn2C)cc1 | 19.0 | 0.1 | -0.8 | -1.1 | 0.9 | 98.0 | · | ·
O=C(CCN1C(=O)/C(=C\c2ccccc2)SC1=S)NNC(=O)c1ccccc1O | -1.5 | 0.0 | 14.7 | -0.1 | 10.3* | 99.0 | 3.5 | 2.8
SMILES | MC4R antagonist | iPSC survival up | Exocytosis inh | Tb MetRS inh | MC4R barr agon | ABCB6 inh MLPCN | MC4R barr ag | MOR DOR agonist
COc1cccc(-c2oc3c(c2C(=O)OCCN(C)C)C(O)CCC3)c1 (centres undefined) | · | 1.2 | 4.3 | -0.2 | · | 100.0 | · | ·
Cc1ccc(Cl)cc1NC(=O)c1ccccc1OCC(=O)Nc1ccc(Cl)cc1 | 23.1 | -0.4 | -0.9 | -0.5 | 15.2* | 97.0 | 8.2* | 8.3
COCCCn1c(=O)/c(=C\c2ccc(OC(F)F)c(OC)c2)s/c1=C(/C#N)C(N)=O | -4.1 | -0.3 | -0.5 | -0.4 | 11.9* | 98.0 | 5.9 | 14.9
CC(C(N)=O)N1c2cccc3cccc(c23)S1(=O)=O (centres undefined) | 3.1 | 1.7 | -7.0 | -0.1 | 2.2 | 87.0 | · | ·
N#Cc1c(NC(=O)COC(=O)c2nccnc2N)sc2c1CCCC2 | 14.1 | -0.3 | 9.1 | -0.2 | 3.3 | 97.0 | · | ·
NS(=O)(=O)c1ccc(NC(=S)N2CCN(c3ccc(Cl)c(Cl)c3)CC2)cc1 | -2.7 | 2.7 | -2.0 | 3.8 | 11.6* | 96.0 | -2.6 | 3.0
COc1ccccc1C(CCNCc1ccc(N(C)C)cc1)c1ccc(OC(C)C)cc1 (centres undefined) | 3.0 | -0.3 | 10.7 | -0.6 | 12.9* | 95.0 | 8.2 | 28.7*
Cc1cccc2c(N=Nc3ccccc3)c(O)[nH]c12 | -3.1 | -0.4 | -11.4 | -0.2 | 15.2* | 98.0 | 0.9 | 1.8
CC(=O)c1ccc(Cc2ccc(C(C)=O)s2)s1 | -0.3 | -2.1 | -6.3 | -0.4 | 11.0* | 104.0 | 11.8* | 2.2
